Results of several laboratories.
Target: Serine/threonine-protein kinase/endoribonuclease IRE1 (ERN1, Homo sapiens, UniProt O75460)

O=S(=O)(NC1CCC(c2cc(F)ccc2F)(S(=O)(=O)c2ccc(Cl)cc2)CC1)C(F)(F)F (stereo not shown)  remaining binding (cell-free assay; competition with immobilised ligand; 1 µM): 100%
CCCCNc1ncc2c(-c3ccc(F)cc3)nn(C[C@H]3CC[C@H](N)CC3)c2n1  inhibition (target engagement in cells; inhibitor; chemoproteomics; 20 mM): -1.9%
Cc1ccc(C(=O)Nc2ccc(CN3CCN(C)CC3)c(C(F)(F)F)c2)cc1C#Cc1cnc2cccnn12  remaining activity (enzyme activity; inhibitor; 23.5 nM): 81%
Nc1ncnc2occ(-c3ccc(NC(=O)Nc4cc(C(F)(F)F)ccc4F)cc3)c12  remaining signal (cell-free assay; inhibitor; 20 µM): 16%
COc1cc(Cl)c(C(=O)N[C@@H](CN[C@H]2CC[C@@H](N)CC2)Cc2ccc(C#N)cc2)cc1-c1ccc(CN[C@H](C)c2ccc(C)cc2)o1  remaining activity (enzyme activity; inhibitor; 1 µM): 93%
CN1CC(Oc2cnc(C#N)cc2-c2ccn3nc(NC(=O)C4CC4)cc3c2)C1  inhibition (enzyme activity; inhibitor; 1 µM): 4%
Cc1ccc(C(=O)NCc2ccsc2)cc1C#Cc1cn(C(C)C)c2ncnc(N)c12  activity vs control (enzyme activity; inhibitor; 1 µM): 100%
Cc1cc(NC(=O)c2cccc3cc(-c4cccc5[nH]nc(N)c45)ccc23)ccc1F  activity vs control (enzyme activity; inhibitor; 0.1 µM): 87%
O=C(Nc1cnn(-c2csc(C(=O)NC3COC3)c2)c1)Nc1ccccc1Cl  remaining activity (enzyme activity; inhibitor; 5 µM): 94.3%
Cc1ccc(NC(=O)c2ccc(C)c(C(F)(F)F)c2)cc1C#Cc1nn(C2CCC(O)CC2)c2ncnc(N)c12 (stereo not shown)  remaining signal (cell-free assay; 10 µM): 94%
CN(c1ccnc(CNc2nc(Nc3ccc4c(c3)CC(=O)N4)ncc2C(F)(F)F)n1)S(C)(=O)=O  remaining binding (cell-free assay; competition with immobilised ligand; 1 µM): 49%
COc1cccc2c(NCc3ccccc3)nc(-n3c(N)nc4ccccc43)nc12  inhibition (target engagement in cells; inhibitor; chemoproteomics; 20 mM): -6.5%
Cc1cnc(NC2CCOCC2)nc1-n1cnc(C(=O)NC(CN)c2cc(F)cc(Cl)c2)c1 (stereo not shown)  remaining activity (enzyme activity; inhibitor; radiometric; 1 µM): 99%
CN([C@@H]1CCc2c(CC(=O)O)c3ccccc3n2C1)S(=O)(=O)c1ccc(F)cc1  remaining binding (cell-free assay; competition with immobilised ligand; 1 µM): 94%
Cc1sc(C(=O)NC2COC2)cc1-n1cc(NC(=O)Nc2c(F)cccc2Cl)cn1  remaining activity (enzyme activity; inhibitor; 10 µM): 94.1%
CCN1CCN(Cc2ccc(NC(=O)c3ccc(C)c(Oc4ccnc5[nH]ccc45)c3)cc2C(F)(F)F)CC1  inhibition (target engagement in cells; inhibitor; chemoproteomics; Huh-7; 10 µM): -12.6%
